ChEMBL document CHEMBL1140884, “Oligodeoxyribonucleotide-based antagonists for Toll-like receptors 7 and 9” (2009)
The source made the active and inactive calls. No cut-off for these calls is given here.

Legend:
PBMC [1] = assay: Induction of MIP1beta secretion in human PBMC; format: functional, cell-based
Procedure, shortened: (§1)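 Human PBMCs (5×10^6/mL; 1×10^6 per well) were cultured 24 h with TLR9 agonist 5 µg/mL or TLR7/8 agonist 100 µg/mL, alone or with antagonist at 1:4. Compounds were dissolved in PBS. Supernatant cytokines were measured by Luminex human 25-plex bead assay. One representative donor of six.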

PBMC [2] = assay: Induction of IFN-gamma secretion in human PBMC; format: functional, cell-based; procedure, shortened: as §1
PBMC [3] = assay: Induction of TNFalpha secretion in human PBMC; format: functional, cell-based; procedure, shortened: as §1
PBMC [4] = assay: Induction of IL12 secretion in human PBMC; format: functional, cell-based; procedure, shortened: as §1
PBMC [5] = assay: (§2) Induction of IP10 secretion in human PBMC; format: functional, cell-based; procedure, shortened: as §1
[6] = target: T1, Toll-like receptor 9 (Homo sapiens) (UniProt Q9NR96); assay: Antagonist activity at TLR9 in human PBMC assessed as inhibition of 5'-TCTGTCRTTCT-X-TCTTRCTGTCT-5'-induced NF-kappaB activation at 40 ug/mL treated 1 hr before induction measured after 2 hrs; format: functional
T1 sequence (whole entry): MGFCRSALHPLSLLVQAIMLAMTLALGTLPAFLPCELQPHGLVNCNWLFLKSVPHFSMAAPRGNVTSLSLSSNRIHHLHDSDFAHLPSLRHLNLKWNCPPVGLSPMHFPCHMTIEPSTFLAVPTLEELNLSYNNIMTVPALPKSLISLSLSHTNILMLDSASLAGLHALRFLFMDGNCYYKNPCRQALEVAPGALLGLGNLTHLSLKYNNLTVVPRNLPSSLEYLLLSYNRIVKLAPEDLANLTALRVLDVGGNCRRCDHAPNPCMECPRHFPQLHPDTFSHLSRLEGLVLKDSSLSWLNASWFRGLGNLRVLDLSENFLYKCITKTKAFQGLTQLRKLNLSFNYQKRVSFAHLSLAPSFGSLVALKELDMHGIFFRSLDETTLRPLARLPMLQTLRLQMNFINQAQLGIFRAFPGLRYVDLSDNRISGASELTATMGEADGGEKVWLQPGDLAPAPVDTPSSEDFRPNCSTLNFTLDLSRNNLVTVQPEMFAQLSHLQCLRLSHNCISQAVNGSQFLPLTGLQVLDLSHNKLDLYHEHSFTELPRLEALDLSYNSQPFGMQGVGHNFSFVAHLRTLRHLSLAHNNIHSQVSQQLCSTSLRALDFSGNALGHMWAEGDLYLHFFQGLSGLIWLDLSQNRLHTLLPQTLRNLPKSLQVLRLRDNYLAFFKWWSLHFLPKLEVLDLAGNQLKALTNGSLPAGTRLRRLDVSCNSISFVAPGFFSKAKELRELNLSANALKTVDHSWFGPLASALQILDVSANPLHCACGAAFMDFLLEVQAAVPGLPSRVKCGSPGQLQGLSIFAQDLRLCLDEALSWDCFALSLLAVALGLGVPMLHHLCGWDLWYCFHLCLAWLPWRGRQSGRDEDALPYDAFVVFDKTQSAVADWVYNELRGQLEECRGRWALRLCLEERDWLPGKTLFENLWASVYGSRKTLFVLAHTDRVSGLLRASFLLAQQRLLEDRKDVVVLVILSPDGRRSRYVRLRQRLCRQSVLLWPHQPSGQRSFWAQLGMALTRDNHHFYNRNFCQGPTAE
Procedure, shortened: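 Human PBMCs plated at 1×10^7 cells/well were preincubated with antagonist at the indicated concentrations for 1 h. TLR9 or TLR7/8 agonist was then added for 2 h. Nuclear extracts were analysed for NF-κB by EMSA. One representative donor of three.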

[7] = target: T2, Toll-like receptor 9 (Mus musculus) (UniProt Q9EQU3); assay: Antagonist activity at mouse TLR9 expressed in HEK293 cells assessed as inhibition of 5'-CTATCTGTCGTTCTCTGT-3'-induced NF-kappaB activation by SEAP reporter gene assay; format: functional, cell-based
T2 sequence (whole entry): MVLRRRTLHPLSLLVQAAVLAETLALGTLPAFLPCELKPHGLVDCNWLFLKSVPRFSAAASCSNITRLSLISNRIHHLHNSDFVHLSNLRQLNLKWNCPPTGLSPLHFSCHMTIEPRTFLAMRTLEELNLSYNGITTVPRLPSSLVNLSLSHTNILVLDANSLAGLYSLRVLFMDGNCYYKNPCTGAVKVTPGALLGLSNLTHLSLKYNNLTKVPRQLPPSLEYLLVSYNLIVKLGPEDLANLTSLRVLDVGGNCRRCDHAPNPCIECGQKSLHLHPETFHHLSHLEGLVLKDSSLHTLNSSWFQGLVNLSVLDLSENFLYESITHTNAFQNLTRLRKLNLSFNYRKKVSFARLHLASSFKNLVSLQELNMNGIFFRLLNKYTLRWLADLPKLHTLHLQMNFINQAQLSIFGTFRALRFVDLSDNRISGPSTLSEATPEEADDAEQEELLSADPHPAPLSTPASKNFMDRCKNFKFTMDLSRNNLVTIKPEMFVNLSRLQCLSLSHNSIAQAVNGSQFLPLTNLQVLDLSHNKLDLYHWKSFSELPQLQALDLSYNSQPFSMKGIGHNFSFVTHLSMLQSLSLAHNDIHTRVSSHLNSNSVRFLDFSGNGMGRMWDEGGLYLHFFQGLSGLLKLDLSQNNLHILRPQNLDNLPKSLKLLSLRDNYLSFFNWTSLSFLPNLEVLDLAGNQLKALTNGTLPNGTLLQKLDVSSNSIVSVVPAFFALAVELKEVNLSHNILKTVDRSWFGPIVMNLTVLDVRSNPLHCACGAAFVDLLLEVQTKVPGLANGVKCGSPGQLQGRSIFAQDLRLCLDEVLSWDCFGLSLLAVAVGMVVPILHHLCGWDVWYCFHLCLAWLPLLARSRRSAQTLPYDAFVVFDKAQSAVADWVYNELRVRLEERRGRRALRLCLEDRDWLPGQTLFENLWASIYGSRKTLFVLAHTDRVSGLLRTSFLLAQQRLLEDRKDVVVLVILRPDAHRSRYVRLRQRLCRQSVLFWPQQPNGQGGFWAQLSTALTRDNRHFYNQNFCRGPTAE
Procedure, shortened: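 Mouse TLR9-HEK293 cells were transfected with a SEAP reporter for 6 h. They were then stimulated for 18 h with agonist (0.25 or 0.5 µg/mL) plus increasing antagonist concentrations or set agonist:antagonist ratios. Quanti-Blue read-out, reported as % NF-κB activity with agonist alone as 100%.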

PBMC [8] = assay: Inhibition of 5'-TCTGTCRTTCT-X-TCTTRCTGTCT-5'-induced cytokines secretion in human PBMC at 1:5 agonist to drug ratio; format: functional, cell-based
Procedure, shortened: (§3)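 Human PBMCs isolated from healthy volunteer blood by Ficoll gradient, cultured at 1×10^6/200 μL in supplemented RPMI 1640 with 10% heat-inactivated FBS. Treated for 24 h with agonist and/or antagonist dissolved in PBS; TLR9 agonist at 5 μg/mL, TLR7/8 agonist at 100 μg/mL. Supernatant cytokines/chemokines by Luminex human 25-plex bead assay; unstimulated cells as control.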

PBMC [9] = assay: as §2; format: functional, cell-based; procedure, shortened: as §1; remark: listed apart in the source
[10] = target: T2, Toll-like receptor 9 (Mus musculus); assay: Agonist activity at mouse TLR9 expressed in HEK293 cells assessed as activation of NF-kappaB at 10 ug/mL by SEAP reporter gene assay; format: functional, cell-based
Procedure, shortened: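 HEK293 cells stably expressing mouse TLR9 were transiently transfected with a SEAP reporter for 6 h. Compounds were added at 10 µg/mL for 18 h. SEAP was read with Quanti-Blue substrate and expressed as fold change in NF-κB activity.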

PBMC [11] = assay: Induction of MCP1 secretion in human PBMC; format: functional, cell-based; procedure, shortened: as §1
PBMC [12] = assay: Induction of IFNalpha secretion in human PBMC; format: functional, cell-based; procedure, shortened: as §1
[13] = target: Toll-like receptor 7 (Homo sapiens) (UniProt Q9NYK1); assay: Antagonist activity at TLR7/8 in human PBMC assessed as inhibition of 5'-UGCUGUUCUG-X-GUCUUGUCGU-5'-induced NF-kappaB activation in human PBMC at 400 ug/mL treated 1 hr before induction measured after 2 hrs
Chain of Toll-like receptor 7 (Homo sapiens) (Q9NYK1 whole entry, looked up): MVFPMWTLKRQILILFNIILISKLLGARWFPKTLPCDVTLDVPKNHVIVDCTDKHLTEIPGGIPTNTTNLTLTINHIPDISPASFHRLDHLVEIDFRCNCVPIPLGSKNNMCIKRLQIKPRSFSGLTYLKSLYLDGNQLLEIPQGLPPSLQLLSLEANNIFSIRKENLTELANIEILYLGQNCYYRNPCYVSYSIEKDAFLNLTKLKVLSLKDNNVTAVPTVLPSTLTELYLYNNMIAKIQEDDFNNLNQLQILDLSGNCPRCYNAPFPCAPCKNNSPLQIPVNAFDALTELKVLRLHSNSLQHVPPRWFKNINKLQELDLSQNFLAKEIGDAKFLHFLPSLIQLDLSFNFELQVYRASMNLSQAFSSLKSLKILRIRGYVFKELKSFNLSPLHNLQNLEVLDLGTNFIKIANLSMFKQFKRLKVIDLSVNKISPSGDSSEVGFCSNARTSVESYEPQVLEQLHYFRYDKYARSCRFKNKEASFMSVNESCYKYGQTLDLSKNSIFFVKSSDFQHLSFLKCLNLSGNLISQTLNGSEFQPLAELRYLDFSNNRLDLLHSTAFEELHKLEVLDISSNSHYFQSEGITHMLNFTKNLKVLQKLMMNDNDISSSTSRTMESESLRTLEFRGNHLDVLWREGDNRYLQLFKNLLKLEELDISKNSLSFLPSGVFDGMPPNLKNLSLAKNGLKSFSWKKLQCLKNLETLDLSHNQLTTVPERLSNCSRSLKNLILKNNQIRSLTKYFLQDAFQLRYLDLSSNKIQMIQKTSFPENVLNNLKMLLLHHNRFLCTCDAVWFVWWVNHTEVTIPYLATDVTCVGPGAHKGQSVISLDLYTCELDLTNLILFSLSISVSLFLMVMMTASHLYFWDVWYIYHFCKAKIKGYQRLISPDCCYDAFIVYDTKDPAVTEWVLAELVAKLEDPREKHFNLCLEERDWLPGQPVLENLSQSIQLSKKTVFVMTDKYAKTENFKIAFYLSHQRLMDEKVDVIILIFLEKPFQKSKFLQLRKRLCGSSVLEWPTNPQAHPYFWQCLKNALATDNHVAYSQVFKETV

PBMC [14] = assay: Inhibition of 5'-UGCUGUUCUG-X-GUCUUGUCGU-5'-induced cytokines secretion in human PBMC at 1:5 agonist to drug ratio; format: functional, cell-based; procedure, shortened: as §3
PBMC [15] = assay: Inhibition of 5'-UGCUGUUCUG-X-GUCUUGUCGU-5'-induced chemokines secretion in human PBMC at 1:5 agonist to drug ratio; format: functional, cell-based; procedure, shortened: as §3
PBMC [16] = assay: Inhibition of 5'-TCTGTCRTTCT-X-TCTTRCTGTCT-5'-induced chemokines secretion in human PBMC at 1:5 agonist to drug ratio; format: functional, cell-based; procedure, shortened: as §3
PBMC [17] = assay: Inhibition of 5'-TCTGTCRTTCT-X-TCTTRCTGTCT-5'-induced human PBMC proliferation treated 72 hrs before induction; format: functional, cell-based
PBMC [18] = assay: Induction of IL6 secretion in human PBMC; format: functional, cell-based; procedure, shortened: as §1
PBMC [19] = assay: Induction of MIG secretion in human PBMC; format: functional, cell-based; procedure, shortened: as §1
[20] = target: T1, Toll-like receptor 9 (Homo sapiens); assay: Agonist activity at TLR9 in human PBMC assessed as NF-kappaB activation at 5 ug/mL; format: functional
Procedure, shortened: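 Human PBMCs from healthy-donor blood (Ficoll) plated at 1×10^7 cells/well, stimulated for 2 h. Nuclear extracts analysed for NF-κB binding by EMSA on native polyacrylamide gels with autoradiography. One representative donor of three.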

Structure (SMILES)	Activity (PBMC [1])	Activity (PBMC [2])	Activity (PBMC [3])	Activity (PBMC [4])	Activity (PBMC [5])	Activity [6]	Activity [7]	Activity (PBMC [8])	Activity (PBMC [9])	Activity [10]	Activity (PBMC [11])	Activity (PBMC [12])	Activity [13]	Activity (PBMC [14])	Activity (PBMC [15])	Activity (PBMC [16])	Activity (PBMC [17])	Activity (PBMC [18])	Activity (PBMC [19])	Activity [20]
CO[C@@H]1[C@H](OP(=O)(S)OC[C@H]2O[C@@H](n3ccc(N)nc3=O)C[C@@H]2OP(=O)(S)OC[C@H]2O[C@@H](n3ccc4c(=O)[nH]c(N)nc43)C[C@@H]2OP(=O)(S)OC[C@H]2O[C@@H](n3cc(C)c(=O)[nH]c3=O)C[C@@H]2OP(=O)(S)OC[C@H]2O[C@@H](n3cc(C)c(=O)[nH]c3=O)C[C@@H]2OP(=O)(S)OC[C@H]2O[C@@H](n3ccc(N)nc3=O)C[C@@H]2OP(=O)(S)OC[C@H]2O[C@@H](n3cc(C)c(=O)[nH]c3=O)C[C@@H]2OP(=O)(S)OC[C@H]2O[C@@H](n3ccc(N)nc3=O)C[C@@H]2OP(=O)(S)OC[C@H]2O[C@@H](n3cc(C)c(=O)[nH]c3=O)C[C@@H]2OP(=O)(S)OC[C@H]2O[C@@H](n3cnc4c(=O)[nH]c(N)nc43)C[C@@H]2OP(=O)(S)OC[C@H]2O[C@@H](n3cc(C)c(=O)[nH]c3=O)C[C@@H]2O)[C@@H](COP(=O)(S)O[C@H]2[C@@H](OC)[C@H](n3cnc4c(=O)[nH]c(N)nc43)O[C@@H]2COP(=O)(S)O[C@H]2C[C@H](n3cc(C)c(=O)[nH]c3=O)O[C@@H]2COP(=O)(S)O[C@H]2C[C@H](n3ccc(N)nc3=O)O[C@@H]2COP(=O)(S)O[C@H]2C[C@H](n3cc(C)c(=O)[nH]c3=O)O[C@@H]2COP(=O)(S)O[C@H]2C[C@H](n3cnc4c(N)ncnc43)O[C@@H]2COP(=O)(S)O[C@H]2C[C@H](n3cc(C)c(=O)[nH]c3=O)O[C@@H]2COP(=O)(S)O[C@@H]2[C@H](O)[C@@H](n3ccc(N)nc3=O)O[C@H]2CO)O[C@H]1n1ccc(=O)[nH]c1=O (stereo not given in full)	inactive	inactive	inactive	inactive	inactive	Active	Active	Active	inactive	inactive	inactive	inactive	Active	Active	Active	Active	Active	inactive	inactive	
Cc1cn([C@H]2C[C@H](OP(=O)(S)OC[C@H]3O[C@@H](n4ccc(N)nc4=O)C[C@@H]3OP(=O)(S)OC[C@H]3O[C@@H](n4cc(C)c(=O)[nH]c4=O)C[C@@H]3OP(=O)(S)OC[C@H]3O[C@@H](n4cnc5c(=O)[nH]c(N)nc54)C[C@@H]3OP(=O)(S)OC[C@H]3O[C@@H](n4cc(C)c(=O)[nH]c4=O)C[C@@H]3OP(=O)(S)OC[C@H]3O[C@@H](n4ccc(N)nc4=O)C[C@@H]3OP(=O)(S)OC[C@H]3O[C@@H](n4ccc5c(N)ncnc54)C[C@@H]3OP(=O)(S)OC[C@H]3O[C@@H](n4cc(C)c(=O)[nH]c4=O)C[C@@H]3OP(=O)(S)OC[C@H]3O[C@@H](n4cc(C)c(=O)[nH]c4=O)C[C@@H]3OP(=O)(S)OC[C@H]3O[C@@H](n4ccc(N)nc4=O)C[C@@H]3OP(=O)(S)OC[C@H]3O[C@@H](n4cc(C)c(=O)[nH]c4=O)C[C@@H]3OP(=O)(S)OCC(O)COP(=O)(S)O[C@H]3C[C@H](n4cc(C)c(=O)[nH]c4=O)O[C@@H]3COP(=O)(S)O[C@H]3C[C@H](n4ccc(N)nc4=O)O[C@@H]3COP(=O)(S)O[C@H]3C[C@H](n4cc(C)c(=O)[nH]c4=O)O[C@@H]3COP(=O)(S)O[C@H]3C[C@H](n4cc(C)c(=O)[nH]c4=O)O[C@@H]3COP(=O)(S)O[C@H]3C[C@H](n4ccc5c(=O)[nH]c(N)nc54)O[C@@H]3COP(=O)(S)O[C@H]3C[C@H](n4ccc(N)nc4=O)O[C@@H]3COP(=O)(S)O[C@H]3C[C@H](n4cc(C)c(=O)[nH]c4=O)O[C@@H]3COP(=O)(S)O[C@H]3C[C@H](n4cnc5c(=O)[nH]c(N)nc54)O[C@@H]3COP(=O)(S)O[C@H]3C[C@H](n4cc(C)c(=O)[nH]c4=O)O[C@@H]3COP(=O)(S)O[C@H]3C[C@H](n4ccc(N)nc4=O)O[C@@H]3COP(=O)(S)O[C@H]3C[C@H](n4cc(C)c(=O)[nH]c4=O)O[C@@H]3CO)[C@@H](CO)O2)c(=O)[nH]c1=O (stereo not given in full)	Active	Active	Active	Active	Active				Active		Active	Active						Active	Active	Active
